Assay results published in ChEMBL document CHEMBL4765325, “Discovery of dihydropyrrolidones as novel inhibitors against influenza A virus” (Eur J Med Chem, 2020).
Calls of active or inactive are those of the source. No cut-off for these calls is given here.

Assays:
Influenza A virus [1] = test: Antiviral activity against Influenza A virus (A/Puerto Rico/8/34(H1N1)) infected in dog MDCK cells assessed as reduction in virus-induced cytopathogenicity incubated for 48 hrs by microscopic analysis; type: functional, organism-based; conditions: A/Puerto Rico/8/1934(H1N1)
H3N2 subtype = test: Antiviral activity against Influenza A virus (A/Aichi/2/1968(H3N2)) infected in dog MDCK cells assessed as reduction in virus-induced cytopathogenicity incubated for 48 hrs by microscopic analysis; type: functional, cell-based
Influenza A virus [2] = test: Antiviral activity against Influenza A virus (A/Fort Monmouth/1/1947(H1N1)) infected in dog MDCK cells assessed as reduction in virus-induced cytopathogenicity incubated for 48 hrs by microscopic analysis; type: functional, organism-based
Influenza A virus [3] = test: Antiviral activity against Influenza A virus 690 (H3) infected in dog MDCK cells assessed as reduction in virus-induced cytopathogenicity incubated for 48 hrs by microscopic analysis; type: functional, organism-based
[4] = Selectivity index, ratio of CC50 for dog MDCK cells to IC50 for antiviral activity against Influenza A virus (A/Aichi/2/1968(H3N2)); type: toxicity; conditions: read-out: Ratio CC50/IC50
Method in brief: (§1)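 SI = CC50/IC50, both from MTT read-outs in MDCK cells in triplicate. Cytotoxicity: 2 × 10⁴ cells/well, overnight at 37 °C with 5% CO2, then compound at 1.56–400 µM for 48 h, MTT 4 h, DMSO, A570. Antiviral: cells infected 1 h, washed, then cultured 48 h in DMEM with TPCK and two-fold serial compound dilutions.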

[5] = Selectivity index, ratio of CC50 for dog MDCK cells to IC50 for antiviral activity against Influenza A virus (A/Fort Monmouth/1/1947(H1N1)); type: toxicity; conditions: read-out: Ratio CC50/IC50; method in brief: as §1
[6] = Selectivity index, ratio of CC50 for dog MDCK cells to IC50 for antiviral activity against Influenza A virus (A/Puerto Rico/8/34(H1N1)); type: toxicity; conditions: read-out: Ratio CC50/IC50; method in brief: as §1
[7] = Selectivity index, ratio of CC50 for dog MDCK cells to IC50 for antiviral activity against Influenza A virus 690 (H3); type: toxicity; conditions: read-out: Ratio CC50/IC50; method in brief: as §1
Influenza A virus [8] = test: Antiviral activity against Influenza A virus (A/Puerto Rico/8/34(H1N1)) infected in dog MDCK cells assessed as reduction in plaque formation incubated for 48 hrs by crystal violet staining based assay; type: functional, organism-based; conditions: A/Puerto Rico/8/1934(H1N1), dose 5-40 µM
Method in brief: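 Plaque reduction assay in PR8-infected MDCK cells across a range of compound doses. Cells were fixed with 4% paraformaldehyde and stained with crystal violet. Inhibition was scored by counting plaques.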

[9] = Cytotoxicity against dog MDCK cells assessed as reduction in cell viability incubated for 48 hrs by MTT assay; type: cell-based, Canis lupus familiaris
Method in brief: (§2)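 MDCK or A549 cells were seeded at 2 × 10⁴ per well and incubated overnight at 37 °C, 5% CO₂. Compound (1.56 to 400) was added for 48 h, followed by MTT for 4 h at 37 °C and DMSO to dissolve the formazan. Absorbance was read at 570 nm and CC₅₀ calculated.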

[10] = Cytotoxicity against human A549 cells assessed as reduction in cell viability incubated for 48 hrs by MTT assay; type: cell-based; method in brief: as §2
Influenza A virus [11] = test: Antiviral activity against Influenza A virus (A/Puerto Rico/8/34(H1N1)) infected in dog MDCK cells assessed as reduction in viral replication by measuring NP level incubated for 24 hrs by immunofluorescence staining based Ti-Eclipse inverted fluorescence microscopic analysis; type: functional, organism-based; conditions: A/Puerto Rico/8/1934(H1N1), dose 5-40 µM
Method in brief: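 MDCK cells were infected with PR8 at 100TCID₅₀ and treated with varied compound concentrations. At 24 h p.i. they were washed with cold PBS, fixed in 4% paraformaldehyde for 10 min and blocked in 3% BSA for 1 h at room temperature. Staining used anti-NP (1:250) overnight at 4 °C, then a FITC secondary for 1 h, with DAPI nuclear counterstain; cells were imaged by fluorescence microscopy.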

Influenza A virus [12] = test: Antiviral activity against Influenza A virus (A/Puerto Rico/8/34(H1N1)) infected in dog MDCK cells assessed as reduction in viral replication by measuring NP level incubated for 24 hrs by Western blot analysis; type: functional, organism-based; conditions: A/Puerto Rico/8/1934(H1N1), dose 5-40 µM
Method in brief: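 Two-fold serial compound dilutions were added to PR8-infected MDCK cells after virus adsorption, and cells were harvested at 24 h p.i. Equal lysate protein was run on 10% SDS-PAGE and transferred to PVDF. Blots were probed with anti-NP (1:2000) and β-actin as loading control, then an HRP secondary, with chemiluminescent detection.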

Influenza A virus [13] = test: Antiviral activity against Influenza A virus (A/Puerto Rico/8/34(H1N1)) infected in human A549 cells assessed as reduction in viral replication by measuring HA mRNA expression at 5 to 40 uM incubated for 24 hrs by qRT-PCR analysis; type: functional, organism-based; conditions: A/Puerto Rico/8/1934(H1N1), dose 5-40 µM
Influenza A virus [14] = test: Antiviral activity against Influenza A virus (A/Puerto Rico/8/34(H1N1)) infected in dog MDCK cells assessed as reduction in viral replication by measuring HA mRNA expression measured upto 72 hrs by qRT-PCR analysis; type: functional, organism-based; conditions: A/Puerto Rico/8/1934(H1N1), time hrs <=72
Method in brief: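 Viral HA mRNA was measured by qRT-PCR in IAV-infected MDCK cells treated with serially diluted compound, at 24, 48 and 72 h p.i. Ribavirin served as positive control; data are mean SD.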

Influenza A virus [15] = test: Antiviral activity against Influenza A virus (A/Puerto Rico/8/34(H1N1)) infected in dog MDCK cells assessed as reduction in viral replication at 40 uM measured upto 10 hrs; type: functional, organism-based; conditions: A/Puerto Rico/8/1934(H1N1), time hrs <=10
Method in brief: (§3)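 Time-of-addition assay with PR8. After unabsorbed virus was removed, cells received compound during the intervals 0–2, 2–5, 5–8, 8–10 or 0–10 h, covering one replication cycle. At 10 h p.i., viral NP protein was read by western blot and viral mRNA by qRT-PCR. Three independent experiments, mean SD.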

Influenza A virus [16] = test: Antiviral activity against Influenza A virus (A/Puerto Rico/8/34(H1N1)) infected in dog MDCK cells assessed as reduction in viral replication by measuring NP expression at 40 uM measured upto 10 hrs by Western blot analysis; type: functional, organism-based; conditions: A/Puerto Rico/8/1934(H1N1), time hrs <=10; method in brief: as §3
Influenza A virus [17] = test: Antiviral activity against Influenza A virus (A/Puerto Rico/8/34(H1N1)) infected in human A549 cells assessed as reduction in viral replication by measuring NP expression at 40 uM measured upto 10 hrs by qRT-PCR analysis; type: functional, organism-based; conditions: A/Puerto Rico/8/1934(H1N1), time hrs <=10; method in brief: as §3
MDCK [18] = test: Upregulation of IFN-beta in dog MDCK cells infected with Influenza A virus (A/Puerto Rico/8/34(H1N1)) at 40 uM incubated for 24 hrs by qRT-PCR analysis; type: functional, cell-based; conditions: Canis lupus familiaris
Method in brief: (§4)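 Virus-infected MDCK cells were treated with compound for 24 h. Expression of each gene was then measured by qRT-PCR using gene-specific primers, against an untreated control group.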

MDCK [19] = test: Upregulation of MxA in dog MDCK cells infected with Influenza A virus (A/Puerto Rico/8/34(H1N1)) at 40 uM incubated for 24 hrs by qRT-PCR analysis; type: functional, cell-based; conditions: Canis lupus familiaris; method in brief: as §4
MDCK [20] = test: Downregulation of NOX1 in dog MDCK cells infected with Influenza A virus (A/Puerto Rico/8/34(H1N1)) at 40 uM incubated for 24 hrs by qRT-PCR analysis; type: functional, cell-based; conditions: Canis lupus familiaris; method in brief: as §4

CCOC(=O)C1=C(Nc2ccc(C(F)(F)F)cc2)C(=O)N(c2ccc(C(F)(F)F)cc2)C1c1ccc(C#N)cc1 (stereo not given)
IC50 (Influenza A virus [1]): > 400 µM

CCOC(=O)C1=C(Nc2ccc(OC)cc2)C(=O)N(c2ccc(OC)cc2)C1c1ccccc1 (stereo not given)
IC50 (Influenza A virus [1]): > 400 µM

CCOC(=O)C1=C(Nc2ccc(C)cc2)C(=O)N(c2ccc(C)cc2)C1c1ccccc1 (stereo not given)
IC50 (Influenza A virus [1]): 19 µM

CCOC(=O)C1=C(Nc2ccc(C(F)(F)F)cc2)C(=O)N(c2ccc(C(F)(F)F)cc2)C1c1ccc(Br)cc1 (stereo not given)
IC50 (Influenza A virus [1]): > 400 µM

CCOC(=O)C1=C(Nc2ccc(C(F)(F)F)cc2)C(=O)N(c2ccc(C(F)(F)F)cc2)C1c1cccc(C(F)(F)F)c1 (stereo not given)
IC50 (Influenza A virus [1]): 11.8 µM

CCOC(=O)C1=C(Nc2ccc(C(F)(F)F)cc2)C(=O)N(c2ccc(C(F)(F)F)cc2)C1c1ccc(C(C)(C)C)cc1 (stereo not given)
IC50 (Influenza A virus [1]): > 400 µM

COC(=O)C1=C(Nc2cccc(C(F)(F)F)c2)C(=O)N(c2cccc(C(F)(F)F)c2)C1c1ccccc1 (stereo not given)
IC50 (Influenza A virus [1]): 16.1 µM

CCOC(=O)C1=C(Nc2ccc(Oc3ccccc3)cc2)C(=O)N(c2ccc(Oc3ccccc3)cc2)C1c1ccccc1 (stereo not given)
IC50 (Influenza A virus [1]): > 400 µM

CCOC(=O)C1=C(Nc2ccc(C(F)(F)F)cc2)C(=O)N(c2ccc(C(F)(F)F)cc2)C1c1cccc2ccccc12 (stereo not given)
IC50 (Influenza A virus [1]): 11.8 µM

CCOC(=O)C1=C(Nc2ccc(C(F)(F)F)cc2)C(=O)N(c2ccc(C(F)(F)F)cc2)C1c1ccc([N+](=O)[O-])cc1 (stereo not given)
IC50 (Influenza A virus [1]): > 400 µM

CCOC(=O)C1=C(Nc2ccc(C(F)(F)F)cc2)C(=O)N(c2ccc(C(F)(F)F)cc2)C1c1ccc(Br)s1 (stereo not given)
IC50 (Influenza A virus [1]): > 400 µM

CCOC(=O)C1=C(Nc2ccc(C(F)(F)F)cc2)C(=O)N(c2ccc(C(F)(F)F)cc2)C1c1ccc(C)cc1 (stereo not given)
IC50 (Influenza A virus [1]): 68.5 µM

CCOC(=O)C1=C(Nc2ccc(C(F)(F)F)cc2)C(=O)N(c2ccc(C(F)(F)F)cc2)C1c1cccc([N+](=O)[O-])c1 (stereo not given)
IC50 (Influenza A virus [1]): > 400 µM

COC(=O)C1=C(Nc2ccc(C(F)(F)F)cc2)C(=O)N(c2ccc(C(F)(F)F)cc2)C1c1ccccc1 (stereo not given)
IC50 (Influenza A virus [1]): 11.9 µM

CCOC(=O)C1=C(Nc2ccc(C(F)(F)F)cc2)C(=O)N(c2ccc(C(F)(F)F)cc2)C1c1ccc(C(F)(F)F)cc1 (stereo not given)
IC50 (Influenza A virus [1]): 67.2 µM

CCOC(=O)C1=C(Nc2ccc(Br)cc2)C(=O)N(c2ccc(Br)cc2)C1c1ccccc1 (stereo not given)
IC50 (Influenza A virus [1]): > 400 µM

CCOC(=O)C1=C(Nc2ccc(C(C)C)cc2)C(=O)N(c2ccc(C(C)C)cc2)C1c1ccccc1 (stereo not given)
IC50 (Influenza A virus [1]): > 400 µM

CCOC(=O)C1=C(Nc2ccc(C(F)(F)F)cc2)C(=O)N(c2ccc(C(F)(F)F)cc2)C1c1ccc(OC(F)(F)F)cc1 (stereo not given)
IC50 (Influenza A virus [1]): 128 µM

CCOC(=O)C1=C(Nc2ccc(C(F)(F)F)cc2)C(=O)N(c2ccc(C(F)(F)F)cc2)C1c1cccc(OC)c1 (stereo not given)
IC50 (Influenza A virus [1]): 9.23 µM

CCOC(=O)C1=C(Nc2ccc(C(F)(F)F)cc2)C(=O)N(c2ccc(C(F)(F)F)cc2)C1
IC50 (Influenza A virus [1]): 222 µM

CCOC(=O)C1=C(Nc2ccccc2)C(=O)N(c2ccccc2)C1c1ccccc1 (stereo not given)
IC50 (Influenza A virus [1]): > 400 µM

CCOC(=O)C1=C(Nc2ccc(C(C)(C)C)cc2)C(=O)N(c2ccc(C(C)(C)C)cc2)C1c1ccccc1 (stereo not given)
IC50 (Influenza A virus [1]): > 400 µM

CCOC(=O)C1=C(Nc2ccc(C(F)(F)F)cc2)C(=O)N(c2ccc(C(F)(F)F)cc2)C1c1ccccc1 (stereo not given)
IC50 (Influenza A virus [1]): 3.11 µM | IC50 (H3N2 subtype): 5.26 µM | IC50 (Influenza A virus [2]): 3.58 µM | IC50 (Influenza A virus [3]): 7.13 µM | selectivity ratio [4]: > 76 | selectivity ratio [5]: > 112 | selectivity ratio [6]: > 129 | selectivity ratio [7]: > 56.1 | Activity (Influenza A virus [8]): Dose-dependent effect | CC50 at 48 h [9]: > 400 µM | CC50 at 48 h [10]: > 400 µM | Activity (Influenza A virus [11]): Dose-dependent effect | Activity (Influenza A virus [12]): Dose-dependent effect | Activity (Influenza A virus [13]): Active | Activity (Influenza A virus [14]): Active | Activity (Influenza A virus [15]): Active | Activity (Influenza A virus [16]): Active | Activity (Influenza A virus [17]): Active | Activity (MDCK [18]): Active | Activity (MDCK [19]): Active | Activity (MDCK [20]): Active

CCOC(=O)C1=C(NC2CCCCC2)C(=O)N(C2CCCCC2)C1c1ccccc1 (stereo not given)
IC50 (Influenza A virus [1]): > 400 µM

CCOC(=O)C1=C(Nc2cccc(Cl)c2)C(=O)N(c2cccc(Cl)c2)C1c1ccccc1 (stereo not given)
IC50 (Influenza A virus [1]): 6.91 µM

CCOC(=O)C1=C(Nc2ccc(C(F)(F)F)cc2)C(=O)N(c2ccc(C(F)(F)F)cc2)C1c1ccc(F)cc1 (stereo not given)
IC50 (Influenza A virus [1]): 7.63 µM

CCOC(=O)C1=C(Nc2ccc(Cl)cc2)C(=O)N(c2ccc(Cl)cc2)C1c1ccccc1 (stereo not given)
IC50 (Influenza A virus [1]): > 400 µM

CCOC(=O)C1=C(Nc2ccc(C(F)(F)F)cc2)C(=O)N(c2ccc(C(F)(F)F)cc2)C1c1ccc(Cl)cc1 (stereo not given)
IC50 (Influenza A virus [1]): > 400 µM

NC(=O)c1ncn([C@@H]2O[C@H](CO)[C@@H](O)[C@H]2O)n1 [RIBAVIRIN]
IC50 (Influenza A virus [1]): 2.84 µM

CCOC(=O)C1=C(Nc2cccc(C(F)(F)F)c2)C(=O)N(c2cccc(C(F)(F)F)c2)C1c1ccccc1 (stereo not given)
IC50 (Influenza A virus [1]): 30.9 µM
